Assay outcomes (PubChem)
HSF1 inhib = HSF1 inhibitors in luciferase reporter cells, primary screen, cell-based, NIH3T3, luminescence; 300,000 compounds, 0.77% hits; NIH3T3-HGL HSE-luciferase, MG132-induced, luminescence 8 h; active compounds read low; activity change, negative = inhibition, % at 7.5 µM (by protocol); AID 2098, 2009;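 active = more than half of replicate wells show activity change below -50%, luminescence cut by over half; inconclusive = some wells, but at most half, below -50%; inactive = no replicate well below -50%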;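 also: luciferase reports HSF-1 transcriptional activity via heat shock element; 0% = median of DMSO wells and -100% = zero luminescence signal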
Hsp70 activator = Hsp70 transcriptional activators, primary screen, cell-based, HeLa, Hsp70 promoter luciferase, luminescence, 10 µM; HeLa Hsp70 promoter luciferase reporter; scaled: vehicle 0, proteasome-inhibitor control 100%; activation, % at 10 µM; 200,000 compounds, 0.04% hits; AID 1203, 2008;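 active = activation above the mean across all tested compounds plus 3 SD, cutoff set per campaign, cut at about 5.5% in these data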;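 also: 100% = MG132 at 30 µM as the positive control and 0% = DMSO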
T cruzi inh = inhibitors of intracellular T. cruzi growth, primary screen, luminescence, NIH3T3 host cells. T. cruzi beta-gal in NIH3T3, 90 h. inhibition, % (concentration not given with the values). 300,000 compounds, 1.4% hits. AID 1885, 2009;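 active = mean inhibition across valid replicates above about 55%, limit read from the data; inconclusive = mean below that limit but half or more replicates reach it; inactive = mean below it, under half of replicates reach it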;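 also: signal also drops with host cell toxicity which is not excluded here; 0% = plate median of DMSO wells and 100% = zero luminescence signal; higher percent means less beta-gal luminescence so fewer parasites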
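Assay system: NIH/3T3 host cells with β-galactosidase reporter T. cruzi; input: 5,000 host fibroblasts per well; compound: single 50 nL compound addition per well in DMSO; timing: ≥90 h infection period, 3 h prior cell attachment; measured by: GalScreen β-gal luminescence, detergent lysis, 60 min; evaluation: percent inhibition of parasite-derived β-gal signal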
HSF1 activator = HSF-1 activators, primary screen, NIH3T3-HGL cells, MG132 stress, luminescence, single point; activation, % at 9 µM; AID 504408, 2011; NIH3T3-HGL HSF-1 luciferase reporter, 8 h; 100% = twice DMSO control signal; 300,000 compounds, 1.7% hits;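 active = mean replicate activation of at least 50% with a set share of replicates each reaching 50%; inconclusive = only one of those two conditions met; inactive = mean below 50% and too few replicates reaching it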;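 also: 0% = median of the neutral control wells and 100% = twice that signal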
Lmaj promast = Leishmania major promastigote growth inhibition, primary screen; Leishmania major promastigotes, resazurin fluorescence viability; inhibition, % at 10 µM; 200,000 compounds, 9% hits; AID 1063, 2008; in the data active = inhibition above about 50%;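 also: promastigotes grown with compound for 44 hours at 28 °C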
Active calls of the source: *. This excerpt belongs to a sample that is enriched for hits.

What do the screens show for `N#Cc1ccc(NC(=S)NC(=O)CCc2ccc(S(=O)(=O)N3CCOCC3)cc2)cc1`?
HSF1 inhib: 8.8; Hsp70 activator: 0.0; T cruzi inh: 19.5; HSF1 activator: 28.1; Lmaj promast: -3.3

How did CCOc1ccc(-c2nc(S(=O)(=O)c3ccccc3)c(NC)o2)cc1 do in these assays?
HSF1 inhib: -1.2; T cruzi inh: -7.6; HSF1 activator: 5.4

How did COc1ccc(CNCc2cccc(Cl)c2)cc1 do in these assays?
HSF1 inhib: 0.2; Hsp70 activator: -0.4; T cruzi inh: 0.8; HSF1 activator: 6.6; Lmaj promast: 65.8*

What do the screens show for `COc1cccc(/C=N/NC(N)=S)c1OCc1cccc(Cl)c1`?
HSF1 inhib: 5.0; Hsp70 activator: -0.6; T cruzi inh: inconclusive; HSF1 activator: 10.2; Lmaj promast: 69.9*

How did COc1ccccc1N1CCc2c(C)nc3c(OC)cccc3c21 do in these assays?
HSF1 inhib: -32.9; Hsp70 activator: 0.1; T cruzi inh: 33.9; HSF1 activator: -48.6; Lmaj promast: 89.3*

What do the screens show for `COC(=O)c1sc(-c2ccc(Cl)cc2)cc1NC(=O)/C=C/C(=O)O`?
HSF1 inhib: 41.7; T cruzi inh: 9.4; HSF1 activator: 66.2*

How did O=[N+]([O-])c1cccc(N(CC2CO2)S(=O)(=O)c2ccccc2)c1 (stereo not given) do in these assays?
HSF1 inhib: 13.5; T cruzi inh: -0.4; HSF1 activator: 29.7

Results for Cc1cccc(N(C(=O)c2ccc(CN3CCOCC3)o2)C(C(=O)NC(C)(C)C)c2ccc(F)cc2)c1 (stereo not given) ?
HSF1 inhib: 7.7; Hsp70 activator: 0.0; T cruzi inh: 10.3; HSF1 activator: 64.0*; Lmaj promast: 9.1

How did CC(=O)c1ccc(N(C(=O)c2csnn2)C(C(=O)NC(C)(C)C)c2cccs2)cc1 (stereo not given) do in these assays?
HSF1 inhib: -0.9; Hsp70 activator: -0.2; T cruzi inh: -5.7; HSF1 activator: 0.8; Lmaj promast: 3.4

How did CC(=O)N[C@H]1[C@H](Oc2ccc3c(c2)CCC2C3CC[C@]3(C)C(=O)CCC23)O[C@H](CO)[C@@H](O)[C@@H]1O (stereo not given in full) do in these assays?
HSF1 inhib: 0.2; T cruzi inh: 1.1; HSF1 activator: -2.7

Results for C=CCN=C1NN=C(c2ccc3c(c2)OCCO3)CS1 ?
HSF1 inhib: -55.9*; Hsp70 activator: -0.4; T cruzi inh: 17.6; HSF1 activator: -63.4; Lmaj promast: -3.2

How did COc1ccc2c(/C=C/c3cc[n+](C)cc3)c[nH]c2c1 do in these assays?
HSF1 inhib: -10.5; T cruzi inh: 53.9; HSF1 activator: 0.2

What do the screens show for `CCOC(=O)C1(Cc2ccc(OC)cc2)CCN(C(=O)CN2CCCCC2=O)CC1`?
HSF1 inhib: 6.0; Hsp70 activator: -0.2; T cruzi inh: -3.9; HSF1 activator: -7.4; Lmaj promast: 5.1

How did O=c1c2ccccc2nc(N/N=C/c2ccc(O)cc2)n1O do in these assays?
HSF1 inhib: -18.4; Hsp70 activator: -0.4; T cruzi inh: -12.2; HSF1 activator: 22.4; Lmaj promast: -5.3

How did O=C(NCCCCc1ccccc1)c1cccc([N+](=O)[O-])c1 do in these assays?
HSF1 inhib: -14.5; Hsp70 activator: -0.1; T cruzi inh: 20.6; HSF1 activator: -11.0; Lmaj promast: 21.1

Results for COc1ccccc1/C=N/NC(=O)c1ccc(N(C)S(=O)(=O)c2ccccc2)cc1 ?
HSF1 inhib: -5.6; Hsp70 activator: 0.0; T cruzi inh: -6.2; HSF1 activator: 7.4; Lmaj promast: 8.2

How did COc1ccc2[nH]c(=O)c(CN(C(=O)c3ccco3)C3CCCCC3)cc2c1 do in these assays?
HSF1 inhib: -1.5; Hsp70 activator: -0.3; T cruzi inh: 2.9; HSF1 activator: 10.2; Lmaj promast: 94.0*

Results for Oc1ccc2ccccc2c1C=NNc1ccccn1 ?
HSF1 inhib: 69.8*; HSF1 activator: 69.8*

How did CC(C)c1ccc(S(=O)(=O)/N=C2/C=C(Sc3ncn[nH]3)C(=O)c3ccccc32)cc1 do in these assays?
Hsp70 activator: -0.3; Lmaj promast: 99.0*

Results for S=C(c1cn(Cc2ccc(Br)cc2)c2ccccc12)N1CCOCC1 ?
HSF1 inhib: 12.9; Hsp70 activator: -0.1; T cruzi inh: 1.4; HSF1 activator: 53.7*; Lmaj promast: 39.0
